36 sequences from the array DNA melting data of Ke et al. (doi:10.1101/2024.01.08.574731) can be followed below.

Data set [1] is described as follows: melting temperature; fluorescence melt of hairpins on a sequencing array, two-state fit, raised by 9.35 °C to match UV melts. The settings on record: sodium 0.088 M. In outline:
(§1)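 Two-state fits, bootstrapped, provided melting temperature and folding enthalpy from Cy3 fluorescence normalised to pre-quench Cy3 and to control constructs. Library hairpins with annealed Cy3 and quencher oligos were imaged on a sequenced MiSeq flow cell in 50 mM Na-HEPES pH 8.0, 25 mM NaCl, at 2.5 °C intervals up to 60 °C. Four replicates were combined with inverse-variance weighting. A 9.35 °C upward shift was applied to fitted temperatures to match UV melts.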

Data set [2] is described as follows: folding enthalpy; higher = less favourable; fluorescence melt of hairpins on a sequencing array, two-state fit. The settings on record: sodium 0.088 M. In outline: as §1

On to GATCCGTCAGCGGATC ((((((....)))))), for which the Tm in data set [1] was found to be 57.4 °C. Besides, in data set [2], the folding enthalpy was -42.6 kcal/mol.

As for GCTCAGCGAAAGCAGTGC ((.(.((....)).).)), the Tm in data set [1] came out at 44.4 °C. In addition, the folding enthalpy in data set [2] was -13.2 kcal/mol.

As for GCACTATCGAAAGATTGC (((..(((....)))))), the Tm in data set [1] worked out at 30.6 °C. Besides, in data set [2], the folding enthalpy is -17.7 kcal/mol.

With GGCATCGAAAGATCGGCC ((((((....)))..))), the Tm in data set [1] amounted to 41.1 °C. Moreover, the folding enthalpy in data set [2] was -23.7 kcal/mol.

Consider GGCGTCGAAAGACGGGCC ((((((....)))..))), for which the Tm in data set [1] is 52 °C. In data set [2], the folding enthalpy is -12.7 kcal/mol.

Take GGGAAACGAAAGTTCCC (((.(((....)))))): in data set [1], the Tm turned out to be 53.4 °C. The folding enthalpy in data set [2] was -28 kcal/mol.

GTCGCTGGAAACGGTGAC (((.(.(....).).))): in data set [1], the Tm was determined as 44.2 °C. In addition, the folding enthalpy in data set [2] was -28.6 kcal/mol.

In the case of GCCATTGGAAACAATGGC (((((((....))))))), the Tm in data set [1] amounted to 67.5 °C. Also, the folding enthalpy in data set [2] was -43.9 kcal/mol.

Turning to GCGTGCGAAAGCAGCCGC ((((((....)))..))), the Tm in data set [1] amounted to 55.2 °C. Also, the folding enthalpy in data set [2] was -19 kcal/mol.

Regarding GACAGGGAAACCTGTC ((((((....)))))), in data set [1], the Tm turned out to be 58.9 °C. Besides, in data set [2], the folding enthalpy was -37.8 kcal/mol.

As to GCTCCTGGAAACAGAAGC (((.(((....))).))), in data set [1], the Tm amounted to 39.9 °C. Further, the folding enthalpy in data set [2] was -28.5 kcal/mol.

With GCCGGGCGAAAGCAAGGC (((..((....))..))), the Tm in data set [1] was found to be 68.5 °C. Also, in data set [2], the folding enthalpy was -34 kcal/mol.

As for GTCCCGCGAAAGCGGAC (((.(((....)))))), in data set [1], the Tm amounted to 56.3 °C. In data set [2], the folding enthalpy is -9.81 kcal/mol.

As to GACGCCGGAAACAGCGTC (((((.(....).))))), the Tm in data set [1] stood at 54.8 °C. In addition, the folding enthalpy in data set [2] is -35.9 kcal/mol.

As to GAAGGGCCGAAAGGCTTC (((..(((....)))))), the Tm in data set [1] came out at 23 °C. For the same sequence, in data set [2], the folding enthalpy was -7.08 kcal/mol.

In the case of GGCAATTCGAAAGAAGCC (((..(((....)))))), the Tm in data set [1] worked out at 37.8 °C. Further, the folding enthalpy in data set [2] is -24.7 kcal/mol.

As to GCCGCCACGAAAGTGGGC (((..(((....)))))), the Tm in data set [1] turned out to be 54.6 °C. Further, in data set [2], the folding enthalpy is -8.39 kcal/mol.

Consider GAAAAGGGAAACTTTTTC (((((.(....).))))), for which the Tm in data set [1] was determined as 29.6 °C. Besides, in data set [2], the folding enthalpy was -11.5 kcal/mol.

Regarding GGTGCAGGAAACCGCACC (((((.(....).))))), the Tm in data set [1] came to 57 °C. Further, in data set [2], the folding enthalpy was -45.1 kcal/mol.

Consider GCCTTGCGAAAGCATCGC ((..(((....)))..)), for which the Tm in data set [1] amounted to 51 °C. Besides, the folding enthalpy in data set [2] was -12.4 kcal/mol.

GATCTTTCAGAAGATC ((((((....)))))): the Tm in data set [1] came out at 44.3 °C. Moreover, in data set [2], the folding enthalpy was -34.1 kcal/mol.

GGGTTGGGAAACTAGCCC (((.(.(....).).))): the Tm in data set [1] is 42 °C. Moreover, in data set [2], the folding enthalpy was -21.4 kcal/mol.

As to GCCGGCGAAAGCCAGGGC ((((((....)))..))), the Tm in data set [1] stood at 63.1 °C. The folding enthalpy in data set [2] is -18.7 kcal/mol.

For GTACTTCGAAAGAATTAC (((.(((....))).))), the Tm in data set [1] came out at 32.2 °C. Also, the folding enthalpy in data set [2] is -18.6 kcal/mol.

As for GGCTACGGAAACGTAACC ((.((((....)))).)), the Tm in data set [1] stood at 42.1 °C. Moreover, the folding enthalpy in data set [2] is -26.2 kcal/mol.

Consider GGGAGTGAAAACTCCC ((((((....)))))), for which the Tm in data set [1] was found to be 65.2 °C. In data set [2], the folding enthalpy is -34.1 kcal/mol.

Regarding GGAGTACGAAAGTAATCC (((.(((....))).))), in data set [1], the Tm came out at 51.4 °C. Besides, in data set [2], the folding enthalpy is -31 kcal/mol.

For GATTACGAAAGTAATC ((((((....)))))), the Tm in data set [1] amounted to 56.4 °C. The folding enthalpy in data set [2] was -40 kcal/mol.

GACCGGACGAAAGTCGTC (((..(((....)))))): in data set [1], the Tm is 37.1 °C. Also, the folding enthalpy in data set [2] was -12.1 kcal/mol.

As to GGTGGTGAAAACCACC ((((((....)))))), the Tm in data set [1] stood at 68.2 °C. Further, the folding enthalpy in data set [2] was -32.5 kcal/mol.

For GTGTAAGGAAACTTACGC (.(((((....))))).), the Tm in data set [1] is 45.3 °C. Also, in data set [2], the folding enthalpy is -25.7 kcal/mol.

Turning to GGATGCGAAAGCAAATCC ((((((....)))..))), the Tm in data set [1] was 47.1 °C. The folding enthalpy in data set [2] was -21 kcal/mol.

In the case of GGCGCGGGAAACCGCACC ((.((((....)))).)), the Tm in data set [1] is 61.7 °C. Also, the folding enthalpy in data set [2] is -22.4 kcal/mol.

Turning to GAAGTCGGAAACGATTTC (((.(((....))).))), in data set [1], the Tm came out at 44.2 °C. Also, the folding enthalpy in data set [2] is -30.6 kcal/mol.

Take GCCCAGCGAAAGCTCAGC ((..(((....)))..)): the Tm in data set [1] was 32.6 °C. The folding enthalpy in data set [2] was -8.74 kcal/mol.

On to CGACCGGAAACGGCTTCG ((((((....)))..))), for which the Tm in data set [1] turned out to be 28.5 °C. Further, in data set [2], the folding enthalpy was -17 kcal/mol.
